# Assay outcomes: PubChem, several laboratories
# This is a sample that favours compounds with a hit; in the whole collection about 5.1% have one here.
# STAT3 activator – increases IL-6 driven STAT3 reporter signal. U3A cells, IL-6 STAT3-luciferase reporter, luminescence; 100% = signal with IL-6 EC80 alone. activation (% of control), % at 5.6 µM. 190,000 compounds, 0.91% hits;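 active = activation above the screen-wide mean of compound activation plus 3 SD, cut at about 130% in these data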;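 also: 0% = background luminescence of wells with medium and substrate only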
#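 Test system: human U3A cells carrying STAT3-luciferase construct; control set: IL-6-only wells as 100% reference; timing: compound pre-incubation 1 h before IL-6, then 6 h stimulation at 37 °C; also added: IL-6 stimulus at 33 ng/mL final; evaluation: % activation versus median of IL-6-stimulated wells; detection: reporter luminescence signal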
# STAT1 inh – reduces IFN-gamma driven STAT1 reporter signal; inhibition, % at 5.5 µM; 200,000 compounds, 0.35% hits; NIH 3T3 STAT1-luciferase reporter, luminescence;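 active = inhibition above a set limit, the mean inhibition across all tested compounds plus 3 SD, cut at about 34% in these data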;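 also: 0% = IFN-gamma with DMSO and 100% = IFN-gamma with 300 µM nifuroxazide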
# NF-kB neuron act – NF-kB expression increase, human neuronal cells. fold change at 12.5 µM. NF-kB reporter expression; active compounds read high. 190,000 compounds, 1.6% hits; in the data active = fold change above about 3.3
# STAT1 activator – activators of IFN-gamma induced STAT1 signaling | NIH 3T3 STAT1-luciferase reporter, luminescence; 100% = IFN-gamma alone, no compound | activation (% of control), % at 5.5 µM | 200,000 compounds, 2.6% hits | AID 932;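 active = activation above the screen-wide mean activation plus 3 SD, cut at about 130% in these data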;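 also: raw ratio to IFN-gamma control signal so 100% means no change and 0% no light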
# APP 5'UTR act – APP 5'UTR luciferase reporter activation. SH-SY5Y APP 5'UTR luciferase reporter, luminescence; zero percent = DMSO vehicle wells. activation, % at 2 µM. 190,000 compounds, 1% hits. AID 1276;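 active = activation above a set limit, based on mean plus 3 SD of controls, cut at about 140% in these data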
# STAT3 inh – inhibitors of IL-6 induced STAT3 signaling; 190,000 compounds, 0.89% hits; U3A cells, IL-6 STAT3-luciferase reporter, luminescence; host cell line lacks STAT1; AID 862; inhibition, % at 5.5 µM;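 active = inhibition above the mean inhibition across all screened compounds plus 3 SD, cut at about 44% in these data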;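 also: 0% = DMSO only wells and 100% = 100 µM nifuroxazide control wells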
# An asterisk follows results filed as active; / = no result shown.
SMILES,STAT3 activator,STAT1 inh,NF-kB neuron act,STAT1 activator,APP 5'UTR act,STAT3 inh
O=C(Nc1ccc(F)cc1)c1cnc(-c2ccccc2)nc1-c1ccccc1,100.4,-36.8,1.08,132.9*,4.0,7.2
Cc1ccc2[nH]c3c(N4CCc5ccccc5C4)ncnc3c2c1,42.9,32.7,0.39,70.9,9.9,72.9*
CCCC(=O)Nc1cc(=O)n(C)c(=O)n1C,118.8,5.1,1.64,95.4,35.4,-13.1
C=CCN=C(NC#N)SCC(=O)c1cccc(OC)c1,117.4,-40.9,2.14,137.4*,30.2,-18.2
COc1ccc(CNC(=O)CN=C2NC(=O)C(c3ccccc3)(c3ccccc3)N2)cc1,105.8,4.5,1.19,96.0,6.1,-6.8
COc1ccc(NC(=O)CSc2nc(C)cs2)c(OC)c1,106.9,-15.5,1.24,112.0,2.0,-1.3
O=C1c2ccccc2C(=O)N1CCSc1nncs1,93.3,-16.4,1.13,115.0,9.4,13.7
COCCNC(=O)Cn1cc(C(=O)c2ccco2)c2ccccc21,102.9,-3.4,1.14,101.7,-2.7,-1.6
O=C(Cc1ccc(F)cc1)Nc1ccc(S(=O)(=O)N2CCCCC2)cc1,101.3,-3.5,0.87,101.4,9.9,5.6
O=C(NCCCn1ccnc1)c1cc(-c2cccs2)on1,123.5,-51.5,10.5*,146.6*,18.9,-26.0
CCn1cc(C(=O)OCC(=O)c2cc(C)n(-c3ccc(OC(F)F)cc3)c2C)c(=O)c2ccc(C)nc21,115.8,-1.1,1.07,100.9,17.1,-18.9
O=C(COc1ccccc1-c1ccccc1)N/N=C/c1cccc2ccccc12,129.2,-9.1,4.14*,108.2,-95.2,-24.3
OC(CNCc1ccccc1)Cn1ccc2ccccc21 (stereo unspecified),94.9,2.9,0.98,97.4,7.8,6.0
Cc1cccc(NC(=O)CSC2=NN3CCCC(=O)N=C3S2)c1C,/,1.2,2.9,97.7,-6.8,/
C=CCn1c(SCC(=O)NCCOC)nnc1-c1cc2c(s1)CCC(CC)C2 (stereo unspecified),101.7,-0.3,1.18,100.3,-20.6,3.5
O=C(/C=C/Nc1ccc(Br)cc1F)c1ccccc1,23.4,47.3*,1.26,57.9,139.6*,90.5*
O=C(Nc1ccc2nc(C3CC3)n(Cc3ccc(F)cc3)c(=O)c2c1)c1ccco1,81.2,-14.0,0.5,112.7,22.8,28.0
Cc1ccc(C(=O)CSc2nnc(N)s2)c(C)c1,101.2,-39.7,1.84,136.9*,67.1,7.9
CCCCCOC(=O)c1[nH]c2c(c1C)C(=O)CC(c1ccco1)C2 (stereo unspecified),121.1,-2.0,5.16*,101.8,-95.3,-24.7
S=c1[nH]nc(-c2ccco2)n1/N=C/c1ccc(Cl)cc1,85.2,8.7,1.13,92.0,-0.2,16.3
Nc1ccc2c(c1)COc1ccccc1O2,95.9,-10.6,1.56,111.4,23.5,9.2
O=C(NC(=S)N(CCCCO)C1CCCCC1)c1sc2ccccc2c1Cl,101.3,7.3,0.96,93.5,17.8,3.3
O=C1NCCCC2c3cc(O)c4ccccc4c3OC12N1CCCCC1 (stereo unspecified),46.5,-6.1,0.56,105.6,-11.3,63.4*
Cc1ccc(NC(=O)c2csc(-c3ccccc3)c2C)cc1,19.4,63.3*,0.78,43.5,215.5*,103.6*
CCOC(=O)c1sc2ncn(/N=C/c3ccc(O)c(OC)c3)c(=O)c2c1C,98.9,-7.0,1.33,105.2,-11.0,6.6
SMILES,STAT3 activator,STAT1 inh,NF-kB neuron act,STAT1 activator,APP 5'UTR act,STAT3 inh
COc1cc2c(cc1NC(=O)CN(C)Cc1ccc(OC)c(OC)c1)oc1ccccc12,87.9,7.3,0.76,93.3,-12.6,9.8
Nc1nc(CSc2ccccc2)nc(N2CCCCC2)n1,110.8,-47.8,2.36,142.1*,33.0,-4.9
CC1CN(C(=S)Nc2ccccc2)N(c2ccccc2)C1 (stereo unspecified),105.2,0.8,0.78,98.6,-12.9,6.4
CC(C)c1ccc(/C=C/C2=NNC(=O)CC2)cc1,70.5,-37.9,4.59*,136.3*,164.7*,36.1
CC1(c2ccc(C#N)cc2)NC(=O)N(CC(=O)Nc2cc(S(=O)(=O)N3CCOCC3)ccc2Cl)C1=O (stereo unspecified),103.4,3.2,1.06,96.0,6.8,-2.5
CC(C)CC(=O)NC(=S)Nc1ccc(NC(=O)c2cccs2)cc1,94.6,3.3,0.92,96.9,12.0,9.9
COCC(C)NC(=O)c1cc(-c2cccc(OC)c2)on1 (stereo unspecified),89.3,-36.8,1.47,133.7*,23.2,16.2
Cc1ccc(S(=O)(=O)N2CCC(CN3C(=O)c4cccc5cccc(c45)C3=O)CC2)cc1,186.4*,0.9,0.87,99.2,9.3,-108.1
CCOc1ccc(OCc2cccc(C(=O)Nc3ccc(CN4CCCCC4)cc3)c2)cc1,83.3,0.1,1.35,99.9,70.7,22.5
COCC(C)NC(=O)c1cc(-c2ccc(O)cc2)on1 (stereo unspecified),100.1,-11.2,1.68,110.0,23.2,5.1
Cc1cc(C)nc(-n2nc(C)cc2NC(=O)c2cccc(S(=O)(=O)N3CCCCC3)c2)n1,95.9,-1.7,0.69,101.6,21.3,12.0
CN(C)c1ccc(/C=C(\Cl)c2nc3ccccc3s2)cc1,67.6,-40.0,0.8,136.1*,118.3,40.3
CCC(=O)Nc1ccc2c(c1)OCCO2,108.4,0.9,0.86,99.2,14.4,-6.8
COC(=O)Nc1sc2c(c1C(=O)NC1CC1)CCCCCC2,96.4,-3.1,1.03,105.3,-14.0,5.4
CCOc1ccc(-c2nnc(NC3=NCCCCC3)o2)cc1,108.6,-19.5,4.1*,118.0,121.8,-5.4
O=C(/C=C/c1ccc(F)cc1)NCCc1ccc2c(c1)OCCO2,104.8,8.1,1.58,92.7,1.5,-10.5
CCn1c(C)nc2cc(C(=O)NNS(=O)(=O)c3ccccc3F)ccc21,102.8,-11.6,1.49,110.4,4.5,0.0
CCOc1ccc(C(=O)/C=C/c2cn(CN3CCN(C)CC3)c3ccccc23)cc1,93.6,-11.9,3.42*,110.7,21.0,11.4
CCn1cc(C(=O)N2CCc3ccccc32)c(=O)c2cc(S(=O)(=O)N3CCCC3)ccc21,133.0*,1.6,1.07,98.5,-1.2,-26.2
COc1cc(/C=C(\C#N)c2nc3ccccc3[nH]2)c([N+](=O)[O-])cc1OCc1ccccc1,136.6*,-4.8,0.43,104.4,33.3,-36.1
CCCCC(CC)C(=O)Nc1cc([N+](=O)[O-])ccc1F (stereo unspecified),100.9,4.1,1.1,97.7,0.9,4.0
COc1ccc(-c2cc(O)cc(O)c2)cc1,103.2,-1.8,3.84*,101.6,102.9,-2.8
Brc1cc2c(cc1/C=N/Nc1nc3ccccc3s1)OCO2,121.2,-35.7,1.7,131.9*,29.7,-25.6
Cc1ccc(C)c(C(=O)COC(=O)CCCC(=O)Nc2cc(C(F)(F)F)ccc2Cl)c1,106.7,2.4,0.89,97.8,-13.8,-12.9
O=C(N/N=C/c1c[nH]c2ccc(Br)cc12)c1ccc2c(c1)OCO2,90.9,-6.0,0.87,105.5,18.7,13.4
